# Source: ChEMBL document CHEMBL4689842, “EUbOPEN Chemogenomics Library wave 1” (2021)
# Tests used:
# U2OS = test: Multiplex assay against U2OS; type: toxicity, cell-based; details: human
# Summary of the method: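 With compound added, live cells were imaged on a CQ1 microscope at 37°C and 5% CO2; staining with Hoechst33342, BioTracker Green Microtubule Cytoskeleton Dye, MitoTracker Red and Annexin V Alexa Fluor 680 had been done at seeding. The CellPathfinder machine-learning gating scheme split cells into Hoechst high-intensity objects or normal cells, normal cells into healthy, pyknosed or fragmented nuclei, and pyknosed cells into mitotic or apoptotic. The tubulin, mitochondrial-mass and membrane-permeability phenotypes are per cents of healthy-nucleus cells.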
# HEK-293T = test: Incucyte cell viability with HEK293T; type: toxicity, cell-based; details: human, 10 µM, compound concentration 10 uM; further: filed as whole numbers so only -1 and 0 and 1 occur
# [1] = 12 h, 1 µM, compound concentration 1 uM, replicate 1
# [2] = 12 h, 1 µM, compound concentration 1 uM, replicate 2
# [3] = 12 h, 10 µM, compound concentration 10 uM, replicate 1
# [4] = 12 h, 10 µM, compound concentration 10 uM, replicate 2
# [5] = 24 h, 1 µM, compound concentration 1 uM, replicate 1
# [6] = 24 h, 1 µM, compound concentration 1 uM, replicate 2
# [7] = 24 h, 10 µM, compound concentration 10 uM, replicate 1
# [8] = 24 h, 10 µM, compound concentration 10 uM, replicate 2
# [9] = 48 h, 1 µM, compound concentration 1 uM, replicate 1
# [10] = 48 h, 1 µM, compound concentration 1 uM, replicate 2
# [11] = 48 h, 10 µM, compound concentration 10 uM, replicate 1
# [12] = 48 h, 10 µM, compound concentration 10 uM, replicate 2
smiles,measurement,setting,value
CCCn1c(=O)c2[nH]c(C34CC5CC(CC3C5)C4)nc2n(CCC)c1=O [ROLOFYLLINE],Population Apoptotic (%),U2OS; [1],50%
same,Population Fragmented Nuclei (%),U2OS; [1],14%
same,Population Healthy Nuclei (%),U2OS; [1],77%
same,Population Hoechst High Intensity Objects (%),U2OS; [1],7%
same,Population Membrane Permeable-Phenotype (%),U2OS; [1],9%
same,Population Mitochondria Different-Phenotype (%),U2OS; [1],8%
same,Population Mitotic Cells (%),U2OS; [1],50%
same,Population Normal (%),U2OS; [1],92%
same,Population Pyknosed Nuclei (%),U2OS; [1],8%
same,Population Tubulin-Different-Phenotype (%),U2OS; [1],18%
same,Total Cell Count,U2OS; [1],123
same,Population Apoptotic (%),U2OS; [2],71%
same,Population Fragmented Nuclei (%),U2OS; [2],4%
same,Population Healthy Nuclei (%),U2OS; [2],88%
same,Population Hoechst High Intensity Objects (%),U2OS; [2],3%
same,Population Membrane Permeable-Phenotype (%),U2OS; [2],12%
same,Population Mitochondria Different-Phenotype (%),U2OS; [2],15%
same,Population Mitotic Cells (%),U2OS; [2],28%
same,Population Normal (%),U2OS; [2],96%
same,Population Pyknosed Nuclei (%),U2OS; [2],7%
same,Population Tubulin-Different-Phenotype (%),U2OS; [2],20%
same,Total Cell Count,U2OS; [2],81
same,Population Apoptotic (%),U2OS; [3],58%
same,Population Fragmented Nuclei (%),U2OS; [3],7%
same,Population Healthy Nuclei (%),U2OS; [3],76%
same,Population Hoechst High Intensity Objects (%),U2OS; [3],13%
same,Population Membrane Permeable-Phenotype (%),U2OS; [3],32%
same,Population Mitochondria Different-Phenotype (%),U2OS; [3],80%
same,Population Mitotic Cells (%),U2OS; [3],41%
same,Population Normal (%),U2OS; [3],86%
same,Population Pyknosed Nuclei (%),U2OS; [3],17%
same,Population Tubulin-Different-Phenotype (%),U2OS; [3],97%
same,Population Apoptotic (%),U2OS; [4],55%
same,Population Fragmented Nuclei (%),U2OS; [4],13%
same,Population Healthy Nuclei (%),U2OS; [4],74%
same,Population Hoechst High Intensity Objects (%),U2OS; [4],3%
same,Population Membrane Permeable-Phenotype (%),U2OS; [4],46%
same,Population Mitochondria Different-Phenotype (%),U2OS; [4],73%
same,Population Mitotic Cells (%),U2OS; [4],44%
same,Population Normal (%),U2OS; [4],96%
same,Population Pyknosed Nuclei (%),U2OS; [4],12%
same,Population Tubulin-Different-Phenotype (%),U2OS; [4],100%
same,Total Cell Count,U2OS; [4],99
same,Population Apoptotic (%),U2OS; [5],50%
same,Population Fragmented Nuclei (%),U2OS; [5],9%
same,Population Healthy Nuclei (%),U2OS; [5],74%
same,Population Hoechst High Intensity Objects (%),U2OS; [5],2%
same,Population Membrane Permeable-Phenotype (%),U2OS; [5],5%
same,Population Mitochondria Different-Phenotype (%),U2OS; [5],5%
same,Population Mitotic Cells (%),U2OS; [5],50%
same,Population Normal (%),U2OS; [5],97%
same,Population Pyknosed Nuclei (%),U2OS; [5],15%
same,Population Tubulin-Different-Phenotype (%),U2OS; [5],10%
same,Total Cell Count,U2OS; [5],136
same,Population Apoptotic (%),U2OS; [6],40%
same,Population Fragmented Nuclei (%),U2OS; [6],7%
same,Population Healthy Nuclei (%),U2OS; [6],88%
same,Population Hoechst High Intensity Objects (%),U2OS; [6],5%
same,Population Membrane Permeable-Phenotype (%),U2OS; [6],6%
same,Population Mitochondria Different-Phenotype (%),U2OS; [6],11%
same,Population Mitotic Cells (%),U2OS; [6],60%
same,Population Normal (%),U2OS; [6],94%
same,Population Pyknosed Nuclei (%),U2OS; [6],4%
same,Population Tubulin-Different-Phenotype (%),U2OS; [6],15%
same,Total Cell Count,U2OS; [6],83
same,Population Apoptotic (%),U2OS; [7],60%
same,Population Fragmented Nuclei (%),U2OS; [7],13%
same,Population Healthy Nuclei (%),U2OS; [7],60%
same,Population Hoechst High Intensity Objects (%),U2OS; [7],10%
same,Population Membrane Permeable-Phenotype (%),U2OS; [7],38%
same,Population Mitochondria Different-Phenotype (%),U2OS; [7],84%
same,Population Mitotic Cells (%),U2OS; [7],39%
same,Population Normal (%),U2OS; [7],89%
same,Population Pyknosed Nuclei (%),U2OS; [7],26%
same,Population Tubulin-Different-Phenotype (%),U2OS; [7],98%
same,Total Cell Count,U2OS; [7],105
same,Population Apoptotic (%),U2OS; [8],56%
same,Population Fragmented Nuclei (%),U2OS; [8],9%
same,Population Healthy Nuclei (%),U2OS; [8],58%
same,Population Hoechst High Intensity Objects (%),U2OS; [8],5%
same,Population Membrane Permeable-Phenotype (%),U2OS; [8],41%
same,Population Mitochondria Different-Phenotype (%),U2OS; [8],81%
same,Population Mitotic Cells (%),U2OS; [8],43%
same,Population Normal (%),U2OS; [8],94%
same,Population Pyknosed Nuclei (%),U2OS; [8],31%
same,Population Tubulin-Different-Phenotype (%),U2OS; [8],100%
same,Total Cell Count,U2OS; [8],120
same,Population Apoptotic (%),U2OS; [9],72%
same,Population Fragmented Nuclei (%),U2OS; [9],9%
same,Population Healthy Nuclei (%),U2OS; [9],78%
same,Population Hoechst High Intensity Objects (%),U2OS; [9],4%
same,Population Membrane Permeable-Phenotype (%),U2OS; [9],2%
same,Population Mitochondria Different-Phenotype (%),U2OS; [9],10%
same,Population Mitotic Cells (%),U2OS; [9],27%
same,Population Normal (%),U2OS; [9],95%
same,Population Pyknosed Nuclei (%),U2OS; [9],12%
same,Population Tubulin-Different-Phenotype (%),U2OS; [9],10%
same,Total Cell Count,U2OS; [9],168
same,Population Apoptotic (%),U2OS; [10],43%
same,Population Fragmented Nuclei (%),U2OS; [10],5%
same,Population Healthy Nuclei (%),U2OS; [10],84%
same,Population Hoechst High Intensity Objects (%),U2OS; [10],2%
same,Population Membrane Permeable-Phenotype (%),U2OS; [10],8%
same,Population Mitochondria Different-Phenotype (%),U2OS; [10],21%
same,Population Mitotic Cells (%),U2OS; [10],56%
same,Population Normal (%),U2OS; [10],97%
same,Population Pyknosed Nuclei (%),U2OS; [10],9%
same,Population Tubulin-Different-Phenotype (%),U2OS; [10],17%
same,Total Cell Count,U2OS; [10],103
same,Population Apoptotic (%),U2OS; [11],69%
same,Population Fragmented Nuclei (%),U2OS; [11],18%
same,Population Healthy Nuclei (%),U2OS; [11],43%
same,Population Hoechst High Intensity Objects (%),U2OS; [11],12%
same,Population Membrane Permeable-Phenotype (%),U2OS; [11],35%
same,Population Mitochondria Different-Phenotype (%),U2OS; [11],60%
same,Population Mitotic Cells (%),U2OS; [11],30%
same,Population Normal (%),U2OS; [11],87%
same,Population Pyknosed Nuclei (%),U2OS; [11],37%
same,Population Tubulin-Different-Phenotype (%),U2OS; [11],96%
same,Total Cell Count,U2OS; [11],157
same,Population Apoptotic (%),U2OS; [12],66%
same,Population Fragmented Nuclei (%),U2OS; [12],19%
same,Population Healthy Nuclei (%),U2OS; [12],39%
same,Population Hoechst High Intensity Objects (%),U2OS; [12],4%
same,Population Membrane Permeable-Phenotype (%),U2OS; [12],81%
same,Population Mitochondria Different-Phenotype (%),U2OS; [12],68%
same,Population Mitotic Cells (%),U2OS; [12],33%
same,Population Normal (%),U2OS; [12],95%
same,Population Pyknosed Nuclei (%),U2OS; [12],40%
same,Population Tubulin-Different-Phenotype (%),U2OS; [12],100%
same,Total Cell Count,U2OS; [12],168
same,Growth Rate,"HEK-293T; 0 h, replicate number 1, timepoint 0 hours",0
same,Growth Rate,"HEK-293T; 6 h, replicate number 1, timepoint 6 hours",0
same,Growth Rate,"HEK-293T; 12 h, replicate number 1, timepoint 12 hours",0
same,Growth Rate,"HEK-293T; 18 h, replicate number 1, timepoint 18 hours",0
same,Growth Rate,"HEK-293T; 24 h, replicate number 1, timepoint 24 hours",0
